Calls of active or inactive are those of the source. The calls are words filed in the database; no cut-off is given here.
Tests used:
Homo sapiens [1] = species: Homo sapiens; assay: Inhibition of GST-tagged TEAD4 C367S mutant (unknown origin) expressed in Escherichia coli BL21 (DE3) cells/FAM-labelled YAP1 (60 to 99 residues)(unknown origin) protein-protein interaction preincubated for 24 hrs at 4 degree C with TEAD4 C367S mutant followed by fluorescent labelled YAP1 addition by fluorescence polarization assay
In short: (§1)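 FP: 64 nM TEAD4, TEAD4C367S, TEAD2 or TEAD3, or 250 nM TEAD1, was preincubated with compound for 24 h at 4 °C in PBS with 0.01% Triton X-100. FAM-YAP1 60–99 peptide (disulfide-crosslinked) was then added at 16 nM final. Polarization was read at ex 485/em 535 nm. Percent inhibition was taken relative to no-compound and no-protein controls. The single-point primary screen used 50 μM.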

S2 = assay: Inhibition of uPAR (unknown origin) expressed in S2 cells/FAM-labelled alpha-helical peptide AE-147 (unknown origin) protein-protein interaction preincubated for 24 hrs at 4 degree C with uPAR followed by fluorescent labelled AE-147 addition by fluorescence polarization assay; settings: Homo sapiens
In short: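 Counter-screen FP: 250 nM uPAR lacking the GPI anchor (from S2 cells) was preincubated with compound for 24 h at 4 °C in PBS with 0.01% Triton X-100. AE-147-FAM peptide was then added at 100 nM final and polarization read at ex 485/em 535 nm.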

[2] = target: T1, YAP1-TEAD4 (Homo sapiens) (UniProt P46937+Q15561); assay: (§2) Covalent inhibition of GST-tagged TEAD4 (217 to 434 residues) (unknown origin) expressed in Escherichia coli BL21 (DE3) cells/FAM-labelled YAP1 (60 to 99 residues)(unknown origin) protein-protein interaction assessed as protein-compound adduct formation at 100 uM incubated for 24 hrs at 4 degree C followed by mass spectrometry analysis
In short: (§3)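 Intact-protein MS: 2.5 μM protein (TEAD4 217–434 with GST cleaved, TEAD4C367S, TEAD1 209–426, TEAD2 217–447 or TEAD3 210–427) incubated with 100 μM compound in PBS for 24 h at 4 °C. Samples were centrifuged to remove precipitate, desalted on a C3 reverse-phase column with a water/acetonitrile 0.1% formic acid gradient, and masses were read by Q-TOF. Adduct peaks were reported as percent.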

[3] = target: T1, YAP1-TEAD4 (Homo sapiens); assay: as §2, with “assessed as second protein-compound adduct” for “assessed as protein-compound adduct”; in short: as §3
Homo sapiens [4] = species: Homo sapiens; assay: as §2, with “C367S mutant” for “(217 to 434 residues)”, “(DE3)/FAM-labelled” for “(DE3) cells/FAM-labelled”; in short: as §3
[5] = target: T1, YAP1-TEAD4 (Homo sapiens); assay: Inhibition of GST-tagged TEAD4 (217 to 434 residues) (unknown origin) expressed in Escherichia coli BL21 (DE3) cells/FAM-labelled YAP1 (60 to 99 residues)(unknown origin) protein-protein interaction assessed as maximum inhibition at 50 uM preincubated for 24 hrs at 4 degree C with TEAD4 followed by fluorescent labelled YAP1 addition by fluorescence polarization assay; in short: as §1
YAP1-TEAD4 = YAP1-TEAD4 (Homo sapiens, UniProt Q15561); assay: Inhibition of GST-tagged TEAD4 (217 to 434 residues) (unknown origin) expressed in Escherichia coli BL21 (DE3) cells/FAM-labelled YAP1 (60 to 99 residues)(unknown origin) protein-protein interaction preincubated for 24 hrs at 4 degree C with TEAD4 followed by fluorescent labelled YAP1 addition by fluorescence polarization assay; in short: as §1
[6] = target: T1, YAP1-TEAD4 (Homo sapiens); assay: as §2, with “assessed as additional protein-compound adduct” for “assessed as protein-compound adduct”; in short: as §3

Chain of YAP1-TEAD4 (P46937 whole entry, the tested form may be a part): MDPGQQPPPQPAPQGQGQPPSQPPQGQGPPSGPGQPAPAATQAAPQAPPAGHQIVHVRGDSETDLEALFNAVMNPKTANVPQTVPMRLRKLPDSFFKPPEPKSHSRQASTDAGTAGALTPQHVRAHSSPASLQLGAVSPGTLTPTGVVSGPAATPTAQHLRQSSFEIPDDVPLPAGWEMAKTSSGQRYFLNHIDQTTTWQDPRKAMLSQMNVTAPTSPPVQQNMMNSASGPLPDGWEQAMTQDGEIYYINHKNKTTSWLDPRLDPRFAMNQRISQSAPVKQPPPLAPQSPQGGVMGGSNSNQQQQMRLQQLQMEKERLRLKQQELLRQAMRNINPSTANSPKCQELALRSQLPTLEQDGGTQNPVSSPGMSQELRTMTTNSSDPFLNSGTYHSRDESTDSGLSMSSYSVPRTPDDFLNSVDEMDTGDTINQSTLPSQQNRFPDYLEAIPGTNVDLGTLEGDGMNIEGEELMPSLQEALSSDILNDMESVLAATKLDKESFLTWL
Chain of YAP1-TEAD4 (Q15561 whole entry, the tested form may be a part): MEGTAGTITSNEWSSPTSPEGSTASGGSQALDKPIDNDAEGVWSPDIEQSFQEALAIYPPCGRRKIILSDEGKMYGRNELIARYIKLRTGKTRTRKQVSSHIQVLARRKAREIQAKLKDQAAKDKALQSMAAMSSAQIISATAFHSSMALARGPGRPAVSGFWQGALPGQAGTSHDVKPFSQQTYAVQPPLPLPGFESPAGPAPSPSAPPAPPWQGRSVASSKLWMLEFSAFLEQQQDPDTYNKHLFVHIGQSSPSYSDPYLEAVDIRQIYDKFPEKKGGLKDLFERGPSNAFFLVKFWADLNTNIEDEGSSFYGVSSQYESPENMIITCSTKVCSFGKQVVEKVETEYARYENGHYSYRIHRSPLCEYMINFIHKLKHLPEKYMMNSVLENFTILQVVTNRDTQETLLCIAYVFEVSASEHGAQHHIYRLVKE

SMILES | percent protein-compound adduct formation [2] [%] | percent second protein-compound adduct [3] [%] | inhibition (Homo sapiens [4]) | Imax [5] [%] | IC50 (YAP1-TEAD4) [µM] | percent protein-compound adduct formation [6] [%] | inhibition (Homo sapiens [1]) | inhibition (S2)
O=C(CCl)N1CCN(S(=O)(=O)c2ccc(Cl)cc2[N+](=O)[O-])CC1 | 54 | 31 | – | – | – | – | inactive | inactive
COc1ccc(CN(C(=O)CCl)C(C(=O)NC2CCCCCC2)c2ccc(OC)cc2)cc1 (stereo not drawn) | 37 | – | inactive | 45 | 5.5 | – | inactive | inactive
COc1ccc(C(C(=O)NC2CCCCCC2)N(Cc2ccccc2)C(=O)CCl)cc1 (stereo not drawn) | 31 | – | inactive | 49 | 7.4 | – | inactive | inactive
COc1ccc(C2=NN(C(=O)CCl)C(c3nc4ccccc4[nH]3)C2)cc1 (stereo not drawn) | 38 | 30 | inactive | 45 | 5.8 | – | inactive | inactive
O=C(CCl)N1N=C2/C(=C/c3ccco3)CCCC2C1c1ccco1 (stereo not drawn) | 32 | 10 | inactive | 67 | 7.8 | – | inactive | inactive
O=C(CCl)N1N=C(c2ccccc2)CC1c1ccccc1 (stereo not drawn) | 38 | 21 | inactive | 52 | 5.9 | – | inactive | inactive
COc1ccc(C(C(=O)NCCc2ccccc2)N(Cc2cccs2)C(=O)CCl)cc1 (stereo not drawn) | 47 | – | inactive | 42 | 10.5 | – | inactive | inactive
Cc1ccc(S(=O)(=O)N2CCN(C(=O)CCl)CC2)cc1C | 38 | – | – | 48 | 22.8 | – | inactive | inactive
COc1ccc(C(C(=O)NC2CCCCCC2)N(Cc2ccc(C)cc2)C(=O)CCl)cc1 (stereo not drawn) | 25 | – | inactive | 36 | 4.4 | – | inactive | inactive
O=C(CCl)N1CCN(S(=O)(=O)/C=C/c2ccccc2)CC1 | 73 | – | – | 49 | 4.9 | – | inactive | inactive
COc1ccc(C(C(=O)NC2CCCCCC2)N(Cc2cccs2)C(=O)CCl)cc1 (stereo not drawn) | 32 | – | inactive | 41 | 4.8 | – | inactive | inactive
O=C(CCl)N1N=C(c2ccc(Cl)cc2)CC1c1ccco1 (stereo not drawn) | 64 | 18 | inactive | 62 | 6 | – | inactive | inactive
COc1ccc(CN(C(=O)CCl)C(C(=O)NC2CCCCC2)c2cccs2)cc1 (stereo not drawn) | 12 | 20 | inactive | 67 | 13 | 30 | inactive | inactive
O=C(CCl)N1N=C(c2cccs2)CC1c1cccs1 (stereo not drawn) | 45 | 9 | inactive | 46 | 4.7 | – | inactive | inactive

Now from value to compound, other results behind:

percent protein-compound adduct formation [2] [%] | percent second protein-compound adduct [3] [%] | inhibition (Homo sapiens [4]) | Imax [5] [%] | IC50 (YAP1-TEAD4) [µM] | percent protein-compound adduct formation [6] [%] | SMILES | inhibition (Homo sapiens [1]) | inhibition (S2)
42 | – | inactive | 39 | 1.1 | – | COc1ccc(C2=NN(C(=O)CCl)C(c3cccc(OC)c3OC)C2)cc1 (stereo not drawn) | inactive | inactive
75 | 25 | – | 49 | 1.9 | – | Cc1ccc(S(=O)(=O)N2CCN(C(=O)CCl)C2)cc1 | inactive | inactive
27 | – | inactive | 41 | 3.8 | – | Cc1ccc(C2CC(c3cccs3)=NN2C(=O)CCl)cc1 (stereo not drawn) | inactive | inactive
29 | 30 | – | 50 | 2 | 30 | Cc1ccc2c(c1)c1c3n2CCN(C(=O)CCl)C3CCC1 (stereo not drawn) | inactive | inactive
15 | – | inactive | 40 | 4 | – | O=C(NCCc1ccccc1)C(c1cccs1)N(C(=O)CCl)c1ccc(Cl)cc1 (stereo not drawn) | inactive | inactive
52 | 23 | – | 50 | < 1 | – | Cc1ccc(S(=O)(=O)N2CCN(C(=O)CCl)C2c2ccccc2)cc1 (stereo not drawn) | inactive | inactive
27 | – | inactive | 41 | 1.5 | – | O=C(CCl)N1N=C(c2ccc(Br)cc2)CC1c1ccc(F)cc1 (stereo not drawn) | inactive | inactive
51 | 12 | inactive | 39 | 1.1 | 15 | COc1ccc(N(C(=O)CCl)C(C(=O)NCCc2ccccc2)c2cccs2)cc1Cl (stereo not drawn) | inactive | inactive

Reference: ChEMBL document CHEMBL5329172, “Chloroacetamide fragment library screening identifies new scaffolds for covalent inhibition of the TEAD·YAP1 interaction” (RSC Med Chem, 2023)
